From ChEMBL document CHEMBL3232844, “Synthesis and structure activity relationships of schweinfurthin indoles” (2014)

What was measured:
Assay type in all cases: functional
CCRF-CEM = experiment: Cytotoxicity against human CCRF-CEM cells
HL-60(TB) = experiment: Cytotoxicity against human HL-60(TB) cells
How it was run: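 Tested within the NCI 60-cell-line screen, with GI50 as the read-out. Values are the average of two independent experiments. The lowest concentration tested was 10 nM.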

K562 = experiment: Cytotoxicity against human K562 cells
How it was run: (§1)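 Tested in a 60-cell-line human tumor panel screen; the read-out is growth inhibition, reported as GI50 for each cell line.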

MOLT-4 = experiment: Cytotoxicity against human MOLT4 cells; how it was run: as §1
SR = experiment: Cytotoxicity against human SR cells
How it was run: (§2)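 Cell line run as part of the 60-cell-line screening panel; growth inhibition was reported as a GI50 for each line.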

HOP-62 = experiment: Cytotoxicity against human HOP62 cells; how it was run: as §1
NCI-H226 = experiment: Cytotoxicity against human NCI-H226 cells; how it was run: as §1
NCI-H23 = experiment: Cytotoxicity against human NCI-H23 cells; how it was run: as §1
COLO 205 = experiment: Cytotoxicity against human COLO205 cells; how it was run: as §1
HCC 2998 = experiment: Cytotoxicity against human HCC2998 cells; how it was run: as §1
HCT-116 = experiment: Cytotoxicity against human HCT116 cells; how it was run: as §1
[1] = Cytotoxicity against human HCT15 cells; how it was run: as §1
HT-29 = experiment: Cytotoxicity against human HT-29 cells; how it was run: as §1
KM12 = experiment: Cytotoxicity against human KM12 cells; how it was run: as §1
SF-268 = experiment: Cytotoxicity against human SF268 cells; how it was run: as §1
SF-295 = experiment: Cytotoxicity against human SF295 cells; how it was run: as §1
SF-539 = experiment: Cytotoxicity against human SF539 cells; how it was run: as §1
SNB-75 = experiment: Cytotoxicity against human SNB75 cells; how it was run: as §2
LOX IMVI = experiment: Cytotoxicity against human LOXIMVI cells; how it was run: as §1
M14 = experiment: Cytotoxicity against human M14 cells; how it was run: as §1
MDA-MB-435 = experiment: Cytotoxicity against human MDA-MB-435 cells; how it was run: as §1
NCI-H460 = experiment: Cytotoxicity against human NCI-H460 cells; how it was run: as §1
SK-MEL-2 = experiment: Cytotoxicity against human SK-MEL-2 cells; how it was run: as §1
SK-MEL-5 = experiment: Cytotoxicity against human SK-MEL-5 cells; how it was run: as §1
[2] = Cytotoxicity against human UACC257 cells; how it was run: as §2
[3] = Cytotoxicity against human UACC62 cells; how it was run: as §2
IGROV-1 = experiment: Cytotoxicity against human IGROV1 cells; how it was run: as §1
[4] = Cytotoxicity against human OVCAR3 cells; how it was run: as §1
[5] = Cytotoxicity against human OVCAR4 cells; how it was run: as §1
[6] = Cytotoxicity against human OVCAR8 cells; how it was run: as §1
[7] = Cytotoxicity against human NCI-ADR-RES cells; how it was run: as §1
SK-OV-3 = experiment: Cytotoxicity against human SKOV3 cells; how it was run: as §1
786-0 = experiment: Cytotoxicity against human 786-0 cells; how it was run: as §1
CAKI-1 = experiment: Cytotoxicity against human Caki1 cells; how it was run: as §1
RXF 393 = experiment: Cytotoxicity against human RXF393 cells; how it was run: as §1
TK-10 = experiment: Cytotoxicity against human TK10 cells; how it was run: as §2
PC-3 = experiment: Cytotoxicity against human PC3 cells; how it was run: as §1
DU-145 = experiment: Cytotoxicity against human DU145 cells; how it was run: as §1
MCF7 = experiment: Cytotoxicity against human MCF7 cells; how it was run: as §1
MDA-MB-231 = experiment: Cytotoxicity against human MDA-MB-231 cells; how it was run: as §1
BT-549 = experiment: Cytotoxicity against human BT549 cells; how it was run: as §1
T47D = experiment: Cytotoxicity against human T47D cells; how it was run: as §2
MDA-MB-468 = experiment: Cytotoxicity against human MDA-MB-468 cells; how it was run: as §1
[8] = read-out: pLC50 (the source's name) (converted)

COc1cc(/C=C/c2cc(O)c3c(c2)C[C@@H]2C(C)(C)[C@H](O)CC[C@@]2(C)O3)cc2[nH]cc(CC=C(C)C)c12
GI50 (CCRF-CEM): 0.0871 µM | CC50 (CCRF-CEM; [8]): > 100 µM | TGI (CCRF-CEM; read-out: pTGI (converted)): 14.8 µM | GI50 (HL-60(TB)): 0.0646 µM | CC50 (HL-60(TB); [8]): 79.4 µM | TGI (HL-60(TB); read-out: pTGI (converted)): 18.2 µM | GI50 (K562): 0.138 µM | CC50 (K562; [8]): > 100 µM | TGI (K562; read-out: pTGI (converted)): 9.77 µM | GI50 (MOLT-4): 0.105 µM | CC50 (MOLT-4; [8]): > 100 µM | TGI (MOLT-4; read-out: pTGI (converted)): 2.57 µM | GI50 (SR): 0.155 µM | CC50 (SR; [8]): > 100 µM | TGI (SR; read-out: pTGI (converted)): 32.4 µM | GI50 (HOP-62): 0.0501 µM | CC50 (HOP-62; [8]): 40.7 µM | TGI (HOP-62; read-out: pTGI (converted)): 1.7 µM | GI50 (NCI-H226): 8.32 µM | CC50 (NCI-H226; [8]): 72.4 µM | TGI (NCI-H226; read-out: pTGI (converted)): 33.1 µM | GI50 (NCI-H23): 1.55 µM | CC50 (NCI-H23; [8]): 66.1 µM | TGI (NCI-H23; read-out: pTGI (converted)): 26.9 µM | GI50 (COLO 205): 4.17 µM | CC50 (COLO 205; [8]): 21.4 µM | TGI (COLO 205; read-out: pTGI (converted)): 9.33 µM | GI50 (HCC 2998): 6.03 µM | CC50 (HCC 2998; [8]): 67.6 µM | TGI (HCC 2998; read-out: pTGI (converted)): 37.2 µM | GI50 (HCT-116): 0.339 µM | CC50 (HCT-116; [8]): 64.6 µM | TGI (HCT-116; read-out: pTGI (converted)): 36.3 µM | GI50 ([1]; HCT-15): 0.209 µM | CC50 ([1]; HCT-15, read-out: pLC50 (the source's name) (converted)): 36.3 µM | TGI ([1]; HCT-15, read-out: pTGI (converted)): 4.9 µM | GI50 (HT-29): 0.832 µM | CC50 (HT-29; [8]): 21.4 µM | TGI (HT-29; read-out: pTGI (converted)): 5.37 µM | GI50 (KM12): 2.95 µM | CC50 (KM12; [8]): 33.1 µM | TGI (KM12; read-out: pTGI (converted)): 10.2 µM | GI50 (SF-268): 0.851 µM | CC50 (SF-268; [8]): 69.2 µM | TGI (SF-268; read-out: pTGI (converted)): 38.9 µM | GI50 (SF-295; read-out: GI50): < 0.023 µM | GI50 (SF-295; read-out: pGI50 (converted)): 0.0234 µM | CC50 (SF-295; [8]): 6.46 µM | TGI (SF-295; read-out: pTGI (converted)): 0.115 µM | GI50 (SF-539): 0.01 µM | CC50 (SF-539; [8]): 24.5 µM | TGI (SF-539; read-out: pTGI (converted)): 4.47 µM | GI50 (SNB-75): 0.01 µM | CC50 (SNB-75; [8]): 64.6 µM | TGI (SNB-75; read-out: pTGI (converted)): 10.5 µM | GI50 (LOX IMVI): 0.282 µM | CC50 (LOX IMVI; [8]): 30.9 µM | TGI (LOX IMVI; read-out: pTGI (converted)): 6.61 µM | GI50 (M14): 0.537 µM | CC50 (M14; [8]): 64.6 µM | TGI (M14; read-out: pTGI (converted)): 32.4 µM | GI50 (MDA-MB-435): 0.437 µM | CC50 (MDA-MB-435; [8]): 95.5 µM | TGI (MDA-MB-435; read-out: pTGI (converted)): 38 µM | GI50 (NCI-H460): 0.209 µM | CC50 (NCI-H460; [8]): 66.1 µM | TGI (NCI-H460; read-out: pTGI (converted)): 26.9 µM | GI50 (SK-MEL-2): 0.105 µM | CC50 (SK-MEL-2; [8]): 50.1 µM | TGI (SK-MEL-2; read-out: pTGI (converted)): 5.25 µM | GI50 (SK-MEL-5): 1.23 µM | CC50 (SK-MEL-5; [8]): 7.08 µM | TGI (SK-MEL-5; read-out: pTGI (converted)): 2.14 µM | GI50 ([2]; UACC-257): 14.5 µM | CC50 ([2]; UACC-257, read-out: pLC50 (the source's name) (converted)): 77.6 µM | TGI ([2]; UACC-257, read-out: pTGI (converted)): 49 µM | GI50 ([3]; UACC-62): 0.1 µM | CC50 ([3]; UACC-62, read-out: pLC50 (the source's name) (converted)): 33.9 µM | TGI ([3]; UACC-62, read-out: pTGI (converted)): 0.955 µM | GI50 (IGROV-1): 5.01 µM | CC50 (IGROV-1; [8]): 89.1 µM | TGI (IGROV-1; read-out: pTGI (converted)): 45.7 µM | GI50 ([4]; OVCAR-3): 8.71 µM | CC50 ([4]; OVCAR-3, read-out: pLC50 (the source's name) (converted)): 63.1 µM | TGI ([4]; OVCAR-3, read-out: pTGI (converted)): 36.3 µM | GI50 ([5]; OVCAR-4): 10.7 µM | CC50 ([5]; OVCAR-4, read-out: pLC50 (the source's name) (converted)): 77.6 µM | TGI ([5]; OVCAR-4, read-out: pTGI (converted)): 47.9 µM | GI50 ([6]; OVCAR-8): 11.5 µM | CC50 ([6]; OVCAR-8, read-out: pLC50 (the source's name) (converted)): 79.4 µM | TGI ([6]; OVCAR-8, read-out: pTGI (converted)): 47.9 µM | GI50 [7]: 7.59 µM | CC50 [7, 8]: 85.1 µM | TGI ([7]; read-out: pTGI (converted)): 46.8 µM | GI50 (SK-OV-3): 4.68 µM | LC50 (SK-OV-3): 77.6 µM | TGI (SK-OV-3; read-out: pTGI (converted)): 39.8 µM | GI50 (786-0): 0.01 µM | LC50 (concentration killing 50% of cells) (786-0): 21.4 µM | TGI (786-0; read-out: pTGI (converted)): 2.45 µM | GI50 (CAKI-1): 0.245 µM | LC50 (CAKI-1): 79.4 µM | TGI (CAKI-1; read-out: pTGI (converted)): 17 µM | GI50 (RXF 393): 0.01 µM | LC50 (RXF 393): 8.51 µM | TGI (RXF 393; read-out: pTGI (converted)): 0.0339 µM | GI50 (TK-10): 8.32 µM | LC50 (TK-10): 69.2 µM | TGI (TK-10; read-out: pTGI (converted)): 40.7 µM | GI50 (PC-3): 1.32 µM | LC50 (PC-3): > 100 µM | TGI (PC-3; read-out: pTGI (converted)): 43.7 µM | GI50 (DU-145): 5.25 µM | LC50 (50% lethal concentration) (DU-145): 64.6 µM | TGI (DU-145; read-out: pTGI (converted)): 39.8 µM | GI50 (MCF7): 0.537 µM | LC50 (MCF7): 55 µM | TGI (MCF7; read-out: pTGI (converted)): 12.3 µM | GI50 (MDA-MB-231): 0.891 µM | LC50 (MDA-MB-231): 45.7 µM | TGI (MDA-MB-231; read-out: pTGI (converted)): 9.77 µM | GI50 (BT-549): 0.479 µM | CC50 (BT-549; [8]): 67.6 µM | TGI (BT-549; read-out: pTGI (converted)): 41.7 µM | GI50 (T47D): 8.13 µM | CC50 (T47D; [8]): > 100 µM | TGI (T47D; read-out: pTGI (converted)): 39.8 µM | GI50 (MDA-MB-468): 0.182 µM | LC50 (MDA-MB-468): 67.6 µM | TGI (MDA-MB-468; read-out: pTGI (converted)): 4.79 µM
